The target of data set [1] is T1, Prostaglandin G/H synthase 1 (Ovis aries) (UniProt P05979).
T1 sequence (whole entry): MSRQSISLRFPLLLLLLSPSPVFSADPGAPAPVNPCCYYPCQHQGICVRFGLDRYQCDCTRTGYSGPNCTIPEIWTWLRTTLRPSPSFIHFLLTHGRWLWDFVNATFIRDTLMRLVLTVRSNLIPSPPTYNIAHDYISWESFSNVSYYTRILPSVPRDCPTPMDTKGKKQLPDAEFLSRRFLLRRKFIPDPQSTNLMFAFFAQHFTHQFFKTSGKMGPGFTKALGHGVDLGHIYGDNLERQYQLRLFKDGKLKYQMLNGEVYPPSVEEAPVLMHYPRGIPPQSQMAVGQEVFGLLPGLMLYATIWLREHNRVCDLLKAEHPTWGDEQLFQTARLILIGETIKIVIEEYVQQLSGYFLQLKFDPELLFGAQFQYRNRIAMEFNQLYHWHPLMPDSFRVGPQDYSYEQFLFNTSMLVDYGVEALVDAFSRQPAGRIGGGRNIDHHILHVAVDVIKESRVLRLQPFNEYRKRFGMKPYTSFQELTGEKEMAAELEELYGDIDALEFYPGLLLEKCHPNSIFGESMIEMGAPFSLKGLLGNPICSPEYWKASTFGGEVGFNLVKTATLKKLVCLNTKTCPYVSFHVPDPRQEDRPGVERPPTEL
The experiment in a line: Inhibition of ovine COX-1 at 100 uM after 2 mins by fluorescence assay. A digest of the protocol:
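Ovine COX-1 was tested in a fluorescent kit assay in 100 mM Tris-HCl, pH 8.0, with heme and ADHP substrate. Inhibitor was added at a final 100 µM, then the reaction was started with arachidonic acid for 2 min at room temperature. Resorufin was read at ex 535/em 590 nm, and % inhibition was taken against a no-inhibitor control.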

The target in data set [2] is T2, Polyunsaturated fatty acid 5-lipoxygenase (Homo sapiens) (UniProt P09917).
T2 sequence (whole entry): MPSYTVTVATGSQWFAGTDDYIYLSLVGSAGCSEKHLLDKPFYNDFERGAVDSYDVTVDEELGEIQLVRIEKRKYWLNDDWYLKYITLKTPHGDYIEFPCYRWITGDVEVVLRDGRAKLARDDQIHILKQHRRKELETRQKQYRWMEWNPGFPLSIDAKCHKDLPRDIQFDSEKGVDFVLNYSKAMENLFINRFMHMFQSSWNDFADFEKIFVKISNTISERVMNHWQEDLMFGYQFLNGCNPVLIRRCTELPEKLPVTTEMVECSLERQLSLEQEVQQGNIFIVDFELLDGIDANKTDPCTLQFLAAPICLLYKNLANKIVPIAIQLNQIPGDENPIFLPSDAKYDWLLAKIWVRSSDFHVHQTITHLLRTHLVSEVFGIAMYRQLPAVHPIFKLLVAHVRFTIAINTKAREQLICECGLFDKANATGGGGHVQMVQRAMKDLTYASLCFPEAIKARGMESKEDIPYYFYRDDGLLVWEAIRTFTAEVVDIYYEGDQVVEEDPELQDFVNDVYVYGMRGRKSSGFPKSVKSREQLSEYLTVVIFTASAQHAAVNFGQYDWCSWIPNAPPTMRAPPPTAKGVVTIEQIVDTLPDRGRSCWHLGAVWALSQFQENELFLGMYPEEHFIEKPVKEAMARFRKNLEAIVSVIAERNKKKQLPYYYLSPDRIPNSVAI
Briefly: Inhibition of human 5-lipoxygenase at 10 uM.

The subject of data set [3] is Rattus norvegicus. The experiment in a line: Toxicity in Sprague-Dawley rat von Frey hair mechanically-stimulated […] pain model assessed as overt signs of behavioral changes at 10 mg/kg, sc after 9 hrs. Type of data set: organism-based. On the set-up: dose 10 mg/kg, route subcutaneous. The conditions noted are these: in vivo. The essentials: (§1)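 Male Sprague-Dawley rats treated s.c. (10 mg/kg, PEG400 vehicle) in the LPS von Frey study were observed over nine hours on the test day. Animals were checked for behavioral changes and for acute signs such as lacrimation, porphyrin exudation, frozen or hunched posture, gasping or chattering.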

Data set [4] concerns Rattus norvegicus. The experiment in a line: Toxicity in Sprague-Dawley rat von Frey hair mechanically-stimulated […] pain model assessed as acute observable symptoms of toxicity at 10 mg/kg, sc after 9 hrs. Type of data set: organism-based. On the set-up: dose 10 mg/kg, route subcutaneous. The note with it: in vivo. A digest of the protocol: as §1
The next data set deals with U-937. Briefly: Cytotoxicity against human U937 cells. Type of data set: cell-based.
For data set [5], the system named is Rattus norvegicus. Briefly: Antiallodynic activity in Sprague-Dawley rat von Frey hair mechanically-stimulated inflammatory pain model assessed as reversal of LPS-induced decrease in paw withdrawal latency at 10 mg/kg, sc administered 60 mins before LPS challenge.
Data set [6] in a line: Half life in Sprague-Dawley rat at 1 mg/kg, po. Type of data set: ADME, organism-based. The arrangement: dose 1 mg/kg, route oral. The note with it: in vivo. The essentials: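 Male Sprague-Dawley rats (8 weeks, 250–300 g, n = 4) were dosed orally at 1 mg/kg in oleic-ester-rich triglyceride with 10% PEG 400. Tail-vein blood (10 µL) was taken at 0–24 h, mixed with water and stored at −80 °C. Drug was quantified by LC/MS/MS, and t1/2 came from non-compartmental analysis of each rat.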

In general, inhibition refers to the share of the control response that was lost under treatment. A higher inhibition goes with a strong effect. In general, half-life refers to the time in which the quantity being followed falls by half. Low values mean rapid decline, high ones slow decline.

Activity calls are given as the source filed them. The calls are words filed in the database; no cut-off is given here.

`NS(=O)(=O)c1ccc(-n2nc(CCCNC(=O)NC34CC5CC(CC(C5)C3)C4)cc2-c2ccccc2)cc1` yielded an inhibition in data set [1] of 7%.

On to `CS(=O)(=O)c1ccc(-n2nc(CNC(=O)NC34CC5CC(CC(C5)C3)C4)cc2-c2ccccc2)cc1`, for which, in data set [1], the inhibition was found to be 13%.

In data set [1], `NS(=O)(=O)c1ccc(-n2nc(CCCNC(=O)Nc3ccc(Cl)cc3)cc2-c2ccccc2)cc1` gave an inhibition of 15%.

In turn, `Cc1ccc(-c2cc(CCCNC(=O)Nc3cccc(C(F)(F)F)c3)nn2-c2ccc(S(N)(=O)=O)cc2)cc1` came in with an inhibition in data set [1] of 12%.

For `CS(=O)(=O)c1ccc(-n2nc(CNC(=O)Nc3ccc(C(F)(F)F)cc3)cc2-c2ccccc2)cc1`, the inhibition in data set [1] is 11%.

For `NS(=O)(=O)c1ccc(-n2nc(CNC(=O)Nc3cccc(C(F)(F)F)c3)cc2-c2ccccc2)cc1`, in data set [1], the inhibition was 17%.

Take `CC(C)(C)c1cc(CNC(=O)Nc2cccc(C(F)(F)F)c2)nn1-c1ccc(S(C)(=O)=O)cc1`: the inhibition in data set [1] stood at 2%.

In the case of `CS(=O)(=O)c1ccc(-n2nc(CNC(=O)NC3CCCCCC3)cc2-c2ccccc2)cc1`, the inhibition in data set [1] is 3%.

On to `CS(=O)(=O)c1ccc(-n2nc(CNC(=O)Nc3ccc(OC(F)(F)F)cc3)cc2-c2ccccc2)cc1`, for which, in data set [1], the inhibition was determined as 10%.

Consider `NS(=O)(=O)c1ccc(-n2nc(CCCNC(=O)Nc3cccc(C(F)(F)F)c3)cc2-c2ccccc2)cc1`, for which the inhibition in data set [1] was 27%.

`NS(=O)(=O)c1ccc(-n2nc(NC(=O)Nc3cccc(C(F)(F)F)c3)cc2-c2ccccc2)cc1` returned an inhibition in data set [1] of 34%.

Take `NS(=O)(=O)c1ccc(-n2nc(CCCNC(=O)Nc3ccc(C(F)(F)F)cc3)cc2-c2ccccc2)cc1`: the values for the inhibition in data set [1] and in data set [2] were 23% and 83%, respectively. For the same compound, the Activity result with Rattus norvegicus [3], in the data set with Rattus norvegicus [4] and in the data set on U-937 was “Non-toxic” throughout. Besides, the outcome in the data set on Rattus norvegicus [5] was Active.

Compound `Cc1ccc(-c2cc(C(F)(F)F)nn2-c2ccc(S(N)(=O)=O)cc2)cc1` showed an inhibition in data set [2] of 80%. Further, the outcome in the data set on Rattus norvegicus [5] was Active.

`NS(=O)(=O)c1ccc(-n2nc(CCNC(=O)Nc3cccc(C(F)(F)F)c3)cc2-c2ccccc2)cc1` had an inhibition in data set [1] of 22%.

As for `CC(C)c1cccc(C(C)C)c1NC(=O)NCCCc1cc(-c2ccccc2)n(-c2ccc(S(N)(=O)=O)cc2)n1`, the inhibition in data set [1] came to 6%.

As for `CS(=O)(=O)c1ccc(-n2nc(CNC(=O)Nc3cccc(C(F)(F)F)c3)cc2-c2ccccc2)cc1`, the inhibition in data set [1] is 8%.

Compound `NS(=O)(=O)c1ccc(-n2nc(CCCNC(=O)NC3CCCCCC3)cc2-c2ccccc2)cc1` returned an inhibition in data set [1] of 10%.

`O=C(NC12CC3CC(CC(C3)C1)C2)N[C@H]1CC[C@H](Oc2ccc(C(=O)O)cc2)CC1` had an inhibition in data set [1] of 25%. Further, the outcome in the data set with Rattus norvegicus [5] was Active.

`NS(=O)(=O)c1ccc(-n2nc(CCCNC(=O)Nc3ccccc3)cc2-c2ccccc2)cc1` registered an inhibition in data set [1] of 16%.

Consider `CS(=O)(=O)c1ccc(-n2nc(CCCNC(=O)Nc3cccc(C(F)(F)F)c3)cc2-c2ccccc2)cc1`, for which the inhibition in data set [1] was 6%.

In turn, `NS(=O)(=O)c1ccc(-n2nc(CCCNC(=O)Nc3ccc(OC(F)(F)F)cc3)cc2-c2ccccc2)cc1` returned an inhibition in data set [1] of 14%. Besides, the half-life in data set [6] is 12 h.

These data come from ChEMBL document CHEMBL1765073, “Synthesis and structure-activity relationship studies of urea-containing pyrazoles as dual inhibitors of cyclooxygenase-2 and soluble epoxide hydrolase” (J Med Chem, 2011).
